Measurements as given in ChEMBL document CHEMBL1150337, “Lavendamycin antitumor agents: structure-based design, synthesis, and NAD(P)H:quinone oxidoreductase 1 (NQO1) model validation with molecular docking and biological studies” (J Med Chem, 2008).

Assays:
BE-NQ [1] = test: Selectivity ratio of IC50 for NQO1 deficient human BE cells to IC50 for human BE-NQ cells expressing NQO1; type: functional
Outline: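 Ratio of MTT-derived IC50 in NQO1-deficient BE cells to IC50 in NQO1-transfected BE-NQ cells. IC50 was read from semilog plots of percent of control vs concentration.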

[2] = molecular target: NAD(P)H dehydrogenase [quinone] 1 (Homo sapiens) (UniProt P15559); test: Activity of human recombinant NQO1 assessed as reduction of cytochrome c per mg of protein by spectrophotometric assay
Sequence of NAD(P)H dehydrogenase [quinone] 1 (Homo sapiens) (P15559 whole entry): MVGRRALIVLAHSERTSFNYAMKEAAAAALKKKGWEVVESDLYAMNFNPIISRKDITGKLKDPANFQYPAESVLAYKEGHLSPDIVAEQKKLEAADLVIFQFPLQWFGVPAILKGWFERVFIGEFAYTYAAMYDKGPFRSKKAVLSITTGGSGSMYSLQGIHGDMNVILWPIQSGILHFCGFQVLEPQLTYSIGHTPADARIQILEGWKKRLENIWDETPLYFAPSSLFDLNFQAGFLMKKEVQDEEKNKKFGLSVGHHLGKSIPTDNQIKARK
Outline: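 Cytochrome c reduction followed at 550 nm as initial rates. Mix: cytochrome c 70 µm, NADH 1 mM, recombinant human NQO1 (0.1–3 µg) and lavendamycin analogue 25 µm in 1 mL Tris-HCl 25 mM pH 7.4 with 0.7 mg/mL BSA and 0.1% Tween-20. At least triplicate.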

BE-NQ [3] = test: Cytotoxicity against human BE-NQ cells expressing human NQO1 after 4 to 5 days by MTT assay; type: functional, cell-based
Outline: (§1)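 Cells in MEM with Earle's salts, 10% FBS, 37 °C, 5% CO2. Seeded at 10000 cells/mL, attached overnight (16 h). Analogue in medium for 2 h, then fresh medium for 4–5 days. MTT (50 µg) added for 4 h, formazan dissolved in DMSO, absorbance read at 560 nm. IC50 (50% of control survival) taken from semilog plots of percent control vs concentration.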

BE = test: Cytotoxicity against NQO1 deficient human BE cells after 4 to 5 days by MTT assay; type: functional, cell-based; outline: as §1

Row | Activity [2] [µmol/min/mg] | SMILES | Ratio IC50 (BE-NQ [1]) | IC50 (BE-NQ [3]) [µM] | IC50 (BE) [µM]
1 | 143 | CCCCNC(=O)c1cc2c([nH]c3ccccc32)c(-c2ccc3c(n2)C(=O)C(NC(C)=O)=CC3=O)n1 | 30 | 1.7 | 50
2 | 4.9 | CCC(C)NC(=O)c1cc2c([nH]c3ccccc32)c(-c2ccc3c(n2)C(=O)C(NC(C)=O)=CC3=O)n1 (configuration not stated) | – | > 50 | > 50
3 | 7 | COC(=O)c1cc2c([nH]c3ccccc32)c(-c2ccc3c(n2)C(=O)C(NC(=O)c2ccco2)=CC3=O)n1 | 1 | 47 | 49

The remaining lines, values behind:

Row | SMILES | Activity [2] [µmol/min/mg] | Ratio IC50 (BE-NQ [1]) | IC50 (BE-NQ [3]) [µM] | IC50 (BE) [µM]
4 | N=C1C=C(O)c2ccc(-c3nc(C(N)=O)cc4c3[nH]c3ccccc34)nc2C1=O | – | 9 | – | –
5 | NC1=CC(=O)c2ccc(-c3[nH]c(CO)cc4c5ccccc5nc3-4)nc2C1=O | – | 11 | – | –
6 | COC(=O)c1[nH]c(-c2ccc3c(n2)C(=O)C(=N)C=C3O)c2nc3ccccc3c-2c1C | – | 9 | – | –
7 | NC1=CC(=O)c2ccc(-c3nc(C(=O)OCCO)cc4c3[nH]c3ccccc34)nc2C1=O | 60 | 7 | 0.5 | 3.3
8 | CCCC(=O)NC1=CC(=O)c2ccc(-c3nc(C(=O)OCCC(C)C)cc4c3[nH]c3ccccc34)nc2C1=O | 3.4 | – | > 50 | > 50
9 | CCCCCCCCOC(=O)c1cc2c([nH]c3ccccc32)c(-c2ccc3c(n2)C(=O)C(N)=CC3=O)n1 | – | 10 | – | –
